Reference: ChEMBL document CHEMBL1154801, “Novel phosphoramidates with porphine and nitrogenous drug: one-pot synthesis and orientation to cancer cells” (Eur J Med Chem, 2010)

Legend:
[1] = system: Bel-7402; experiment: Cytotoxicity against human Bel7402 cells after 48 hrs in the dark by MTT assay; format: functional, cell-based; conditions: Bel-7402, 48 h
Procedure, shortened: (§1)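 Cells seeded at 5000 per well and left to attach overnight. Compounds were taken from 50 mM DMSO stocks and diluted to final concentrations of 2.5–100 μM. Cells were exposed for 48 h in the dark, then given MTT (5 mg/mL in PBS) for 3 h. Formazan was dissolved in DMSO and absorbance read at 570 nm. The 50% cell-death concentration (IC50) was determined.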

[2] = Cytotoxicity against human L02 cells after 48 hrs in the dark by MTT assay; format: cell-based; conditions: l02, 48 h; procedure, shortened: as §1

SMILES	IC50 [1]	Activity [2]
O=P(NCCCl)(NCCCl)Oc1ccc(-c2c3nc(c(-c4ccc(Cl)cc4)c4ccc([nH]4)c(-c4ccc(Cl)cc4)c4nc(c(-c5ccc(Cl)cc5)c5ccc2[nH]5)C=C4)C=C3)cc1	20.3 µM	Non-toxic
Cc1ccc(-c2c3nc(c(-c4ccc(C)cc4)c4ccc([nH]4)c(-c4ccc(OP(=O)(NCCCl)NCCCl)cc4)c4nc(c(-c5ccc(C)cc5)c5ccc2[nH]5)C=C4)C=C3)cc1	11.4 µM	Non-toxic
O=Cc1ccc(OP(=O)(NCCCl)NCCCl)cc1	> 150 µM	Toxic
O=P(NCCCl)(NCCCl)Oc1ccc(-c2c3nc(c(-c4ccc(Br)cc4)c4ccc([nH]4)c(-c4ccc(Br)cc4)c4nc(c(-c5ccc(Br)cc5)c5ccc2[nH]5)C=C4)C=C3)cc1	8.41 µM	Non-toxic
COc1ccc(-c2c3nc(c(-c4ccc(OC)cc4)c4ccc([nH]4)c(-c4ccc(OP(=O)(NCCCl)NCCCl)cc4)c4nc(c(-c5ccc(OC)cc5)c5ccc2[nH]5)C=C4)C=C3)cc1	17.3 µM	Non-toxic
O=P(NCCCl)(NCCCl)Oc1ccc(-c2c3nc(c(-c4ccccc4)c4ccc([nH]4)c(-c4ccccc4)c4nc(c(-c5ccccc5)c5ccc2[nH]5)C=C4)C=C3)cc1	14.4 µM	Non-toxic
CC1=C(CCC(=O)O)c2cc3[nH]c(cc4nc(cc5[nH]c(cc1n2)c(C)c5C(C)O)C(C)=C4C(C)O)c(C)c3CCC(=O)O (stereo not drawn)	8.93 µM	
